Legend:
[1] = molecular target: Glutamate receptor 4 (Homo sapiens) (UniProt P48058); assay: Inhibition of GluA4 receptor (unknown origin) expressed in Xenopus laevis oocytes assessed as inhibition of glutamate-induced current at 3 uM by two-electrode voltage clamp method; values are per cent of control; conditions: Oocyte
[2] = molecular target: Neuronal acetylcholine receptor subunit alpha-7 (Homo sapiens) (UniProt P36544); assay: Inhibition of human nicotinic acetylcholine receptor subunit alpha-7 expressed in Xenopus laevis oocytes assessed as inhibition of acetylcholine-induced current at 3 uM by two-electrode voltage clamp method; values are per cent of control; conditions: Oocyte
[3] = molecular target: 5-hydroxytryptamine receptor 3A (Homo sapiens) (UniProt P46098); assay: Inhibition of serotonin 5-HT3A receptor (unknown origin) expressed in Xenopus laevis oocytes assessed as inhibition of serotonin-induced current at 3 uM by two-electrode voltage clamp method; values are per cent of control; conditions: Oocyte
[4] = molecular target: Glutamate receptor 2 (Homo sapiens) (UniProt P42262); assay: Inhibition of GluA2 receptor (unknown origin) expressed in Xenopus laevis oocytes assessed as inhibition of glutamate-induced current at 3 uM by two-electrode voltage clamp method; values are per cent of control; conditions: Oocyte
[5] = molecular target: Glutamate receptor 1 (Homo sapiens) (UniProt P42261); assay: Inhibition of GluA1 receptor (unknown origin) expressed in Xenopus laevis oocytes assessed as inhibition of glutamate-induced current at 3 uM by two-electrode voltage clamp method; values are per cent of control; conditions: Oocyte
[6] = molecular target: P2X purinoceptor 2 (Rattus norvegicus) (UniProt P49653); assay: Inhibition of rat purinergic receptor P2X subunit-2 expressed in Xenopus laevis oocytes assessed as inhibition of ATP-induced current at 3 uM by two-electrode voltage clamp method; values are per cent of control; conditions: Oocyte
[7] = molecular target: Glutamate receptor ionotropic, kainate 2 (Homo sapiens) (UniProt Q13002); assay: Inhibition of GluK2 receptor (unknown origin) expressed in Xenopus laevis oocytes assessed as inhibition of glutamate-induced current at 3 uM by two-electrode voltage clamp method; values are per cent of control; conditions: Oocyte
[8] = molecular target: 5-hydroxytryptamine receptor 6 (Homo sapiens, UniProt P50406); assay: Inhibition of 5HT6 receptor (unknown origin)
Outline: (§1)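 Radioligand panel screening was run through the NIMH Psychoactive Drug Screening Program with compounds at 5 µM.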

[9] = molecular target: Gamma-aminobutyric acid receptor subunit rho-1 (Homo sapiens) (UniProt P24046); assay: Inhibition of human GABA C receptor subunit rho-1 receptor expressed in Xenopus laevis oocytes assessed as inhibition of GABA-induced current at 3 uM by two-electrode voltage clamp method; values are per cent of control; conditions: Oocyte
[10] = molecular target: Glutamate NMDA receptor; GRIN1/GRIN2A (Homo sapiens) (UniProt Q05586+Q12879); assay: Inhibition of GluN1/GluN2A receptor (unknown origin) expressed in Xenopus laevis oocytes assessed as inhibition of glutamate/glycine-induced current at 3 uM by two-electrode voltage clamp method; values are per cent of control; conditions: Oocyte
[11] = molecular target: Ionotropic glutamate receptor NMDA 1/2D (Homo sapiens) (UniProt Q05586+O15399); assay: Inhibition of GluN1/GluN2D receptor (unknown origin) expressed in Xenopus laevis oocytes assessed as inhibition of glutamate/glycine-induced current at 3 uM by two-electrode voltage clamp method; values are per cent of control; conditions: Oocyte
[12] = molecular target: Glycine receptor subunit alpha-1 (Homo sapiens) (UniProt P23415); assay: Inhibition of glycine receptor subunit alpha-1 (unknown origin) expressed in Xenopus laevis oocytes assessed as inhibition of glycine-induced current at 3 uM by two-electrode voltage clamp method; values are per cent of control; conditions: Oocyte
[13] = molecular target: Nicotinic acetylcholine receptor alpha1/beta1/gamma/delta (Mus musculus) (UniProt P04756+P09690+P02716+P04760); assay: Inhibition of mouse nicotinic acetylcholine receptor subunit alpha1beta1gammadelta expressed in Xenopus laevis oocytes assessed as inhibition of acetylcholine-induced current at 3 uM by two-electrode voltage clamp method; values are per cent of control; conditions: Oocyte
[14] = molecular target: Glutamate receptor 3 (Homo sapiens) (UniProt P42263); assay: Inhibition of GluA3 receptor (unknown origin) expressed in Xenopus laevis oocytes assessed as inhibition of glutamate-induced current at 3 uM by two-electrode voltage clamp method; values are per cent of control; conditions: Oocyte
[15] = molecular target: Ionotropic glutamate receptor NMDA 1/2C (Homo sapiens) (UniProt Q05586+Q14957); assay: Inhibition of GluN1/GluN2C receptor (unknown origin) expressed in Xenopus laevis oocytes assessed as inhibition of glutamate/glycine-induced current at 3 uM by two-electrode voltage clamp method; values are per cent of control; conditions: Oocyte
Rattus norvegicus = species on record: Rattus norvegicus; assay: Selectivity ratio of IC50 for recombinant rat GluN2A receptor to IC50 for recombinant rat GluN2D receptor
Outline: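 Rat GluN1 co-expressed with GluN2A, GluN2B or GluN2D in Xenopus oocytes. Two-electrode voltage clamp at −40 mV in 90 NaCl, 1 KCl, 0.5 BaCl2, 0.005 EDTA, 10 HEPES (mM), pH 7.4, 23 °C; final DMSO 0.1–0.05%. IC50s came from Hill fits to averaged composite concentration-response curves (5–24 oocytes, 2–4 frogs). Ratio is GluN2A or GluN2B IC50 over GluN2D IC50.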

[16] = molecular target: Kappa-type opioid receptor (Homo sapiens, UniProt P41145); assay: Inhibition of kappa-type opioid receptor (unknown origin)
Outline: as §1

[17] = molecular target: Ionotropic glutamate receptor kainate 2/5 (Homo sapiens) (UniProt Q16478+Q13002); assay: Inhibition of GluK2/GluK5 receptor (unknown origin) expressed in Xenopus laevis oocytes assessed as inhibition of AMPA-induced current at 3 uM by two-electrode voltage clamp method; values are per cent of control; conditions: Oocyte
Oocyte = assay: Inhibition of gamma-aminobutyric acid receptor A […] (unknown origin) expressed in Xenopus laevis oocytes assessed as inhibition of GABA-induced current at 3 uM by two-electrode voltage clamp method; values are per cent of control; conditions: Homo sapiens
Plasma = assay: Metabolic stability in rat plasma after 2 hrs; type: ADME, cell-free
Outline: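 Stability followed in human, rat or mouse plasma over a 2-hour time course.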

Chain of Glutamate receptor 4 (Homo sapiens) (P48058 whole entry): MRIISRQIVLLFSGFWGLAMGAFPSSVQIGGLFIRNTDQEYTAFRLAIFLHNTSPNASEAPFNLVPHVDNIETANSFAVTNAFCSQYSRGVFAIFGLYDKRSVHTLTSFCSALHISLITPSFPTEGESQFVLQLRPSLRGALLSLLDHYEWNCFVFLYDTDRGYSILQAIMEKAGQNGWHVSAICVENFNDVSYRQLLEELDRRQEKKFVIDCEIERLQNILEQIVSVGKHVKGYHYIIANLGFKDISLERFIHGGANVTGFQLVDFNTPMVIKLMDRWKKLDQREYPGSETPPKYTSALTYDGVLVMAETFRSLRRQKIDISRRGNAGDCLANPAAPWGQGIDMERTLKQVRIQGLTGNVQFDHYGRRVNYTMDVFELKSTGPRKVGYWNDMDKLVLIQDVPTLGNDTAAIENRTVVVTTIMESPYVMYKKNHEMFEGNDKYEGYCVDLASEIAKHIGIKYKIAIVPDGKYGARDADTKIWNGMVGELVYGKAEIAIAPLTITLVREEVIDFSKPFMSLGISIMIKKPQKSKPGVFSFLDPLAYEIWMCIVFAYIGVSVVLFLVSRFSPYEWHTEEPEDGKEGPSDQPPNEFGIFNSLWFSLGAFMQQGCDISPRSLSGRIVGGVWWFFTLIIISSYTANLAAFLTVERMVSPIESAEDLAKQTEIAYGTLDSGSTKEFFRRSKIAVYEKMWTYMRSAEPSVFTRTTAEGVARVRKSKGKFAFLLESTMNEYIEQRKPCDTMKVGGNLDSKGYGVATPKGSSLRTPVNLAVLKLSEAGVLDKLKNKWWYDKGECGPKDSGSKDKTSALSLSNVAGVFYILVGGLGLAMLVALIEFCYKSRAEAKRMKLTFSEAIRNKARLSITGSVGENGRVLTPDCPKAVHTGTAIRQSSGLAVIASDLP
Chain of 5-hydroxytryptamine receptor 3A (Homo sapiens) (P46098 whole entry): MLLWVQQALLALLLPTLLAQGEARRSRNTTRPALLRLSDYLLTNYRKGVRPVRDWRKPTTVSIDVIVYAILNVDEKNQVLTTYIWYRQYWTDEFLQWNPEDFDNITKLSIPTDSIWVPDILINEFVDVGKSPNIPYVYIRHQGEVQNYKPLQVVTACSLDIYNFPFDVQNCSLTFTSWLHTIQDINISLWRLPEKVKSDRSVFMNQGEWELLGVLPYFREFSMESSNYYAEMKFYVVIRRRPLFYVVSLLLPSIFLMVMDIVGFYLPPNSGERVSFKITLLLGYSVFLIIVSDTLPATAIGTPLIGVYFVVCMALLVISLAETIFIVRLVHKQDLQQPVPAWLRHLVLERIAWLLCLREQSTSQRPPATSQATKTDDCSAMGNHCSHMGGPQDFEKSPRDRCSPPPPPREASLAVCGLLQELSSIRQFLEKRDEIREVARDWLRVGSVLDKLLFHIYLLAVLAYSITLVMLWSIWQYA
Chain of Glutamate receptor 2 (Homo sapiens) (P42262 whole entry): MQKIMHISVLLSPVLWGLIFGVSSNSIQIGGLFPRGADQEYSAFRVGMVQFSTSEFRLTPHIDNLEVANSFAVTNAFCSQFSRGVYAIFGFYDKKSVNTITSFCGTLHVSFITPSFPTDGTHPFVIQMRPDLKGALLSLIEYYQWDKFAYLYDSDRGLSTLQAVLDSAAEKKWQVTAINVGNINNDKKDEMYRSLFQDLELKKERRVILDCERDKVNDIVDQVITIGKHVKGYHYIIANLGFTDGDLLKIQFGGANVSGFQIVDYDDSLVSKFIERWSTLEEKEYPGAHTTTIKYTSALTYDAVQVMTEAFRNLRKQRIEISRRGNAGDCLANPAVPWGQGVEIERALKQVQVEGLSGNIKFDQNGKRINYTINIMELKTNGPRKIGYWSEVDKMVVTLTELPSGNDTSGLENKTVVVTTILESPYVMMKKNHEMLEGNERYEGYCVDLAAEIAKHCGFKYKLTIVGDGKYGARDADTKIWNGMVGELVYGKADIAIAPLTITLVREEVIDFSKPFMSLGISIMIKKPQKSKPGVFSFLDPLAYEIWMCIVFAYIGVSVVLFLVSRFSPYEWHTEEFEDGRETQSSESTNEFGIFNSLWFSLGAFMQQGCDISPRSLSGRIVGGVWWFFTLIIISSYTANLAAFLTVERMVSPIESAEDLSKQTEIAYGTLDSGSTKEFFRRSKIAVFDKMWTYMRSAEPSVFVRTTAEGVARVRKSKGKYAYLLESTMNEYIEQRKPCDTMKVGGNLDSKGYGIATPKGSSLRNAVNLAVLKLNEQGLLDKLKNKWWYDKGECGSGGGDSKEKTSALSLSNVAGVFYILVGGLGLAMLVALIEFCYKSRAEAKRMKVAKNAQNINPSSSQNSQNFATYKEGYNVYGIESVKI
Chain of Glycine receptor subunit alpha-1 (Homo sapiens) (P23415 whole entry): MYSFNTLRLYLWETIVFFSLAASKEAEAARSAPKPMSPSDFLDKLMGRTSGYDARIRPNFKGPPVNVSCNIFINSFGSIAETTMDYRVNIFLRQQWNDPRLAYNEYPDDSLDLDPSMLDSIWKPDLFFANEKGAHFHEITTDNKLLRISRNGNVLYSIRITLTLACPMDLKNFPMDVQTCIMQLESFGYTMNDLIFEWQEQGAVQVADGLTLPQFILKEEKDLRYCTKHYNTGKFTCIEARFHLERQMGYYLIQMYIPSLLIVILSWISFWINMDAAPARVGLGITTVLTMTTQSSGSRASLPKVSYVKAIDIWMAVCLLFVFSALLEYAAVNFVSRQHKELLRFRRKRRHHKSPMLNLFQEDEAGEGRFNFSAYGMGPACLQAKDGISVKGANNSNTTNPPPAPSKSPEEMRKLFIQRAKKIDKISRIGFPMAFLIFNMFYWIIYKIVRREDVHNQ
Chain of Neuronal acetylcholine receptor subunit alpha-7 (Homo sapiens) (P36544 whole entry): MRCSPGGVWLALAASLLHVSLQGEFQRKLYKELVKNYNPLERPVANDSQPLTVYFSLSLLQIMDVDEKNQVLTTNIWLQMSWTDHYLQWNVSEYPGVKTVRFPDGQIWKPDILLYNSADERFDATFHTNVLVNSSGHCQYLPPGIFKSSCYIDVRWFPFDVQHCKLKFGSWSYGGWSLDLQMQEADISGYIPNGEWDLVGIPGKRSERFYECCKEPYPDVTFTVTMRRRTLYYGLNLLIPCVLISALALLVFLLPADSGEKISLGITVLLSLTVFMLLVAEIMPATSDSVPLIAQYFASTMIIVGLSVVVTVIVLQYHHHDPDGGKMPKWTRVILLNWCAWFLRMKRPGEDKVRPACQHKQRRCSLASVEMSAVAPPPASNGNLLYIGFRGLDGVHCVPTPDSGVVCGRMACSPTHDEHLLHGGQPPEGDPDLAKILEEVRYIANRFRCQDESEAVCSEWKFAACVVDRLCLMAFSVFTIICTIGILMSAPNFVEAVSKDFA
Chain of Glutamate receptor 1 (Homo sapiens) (P42261 whole entry): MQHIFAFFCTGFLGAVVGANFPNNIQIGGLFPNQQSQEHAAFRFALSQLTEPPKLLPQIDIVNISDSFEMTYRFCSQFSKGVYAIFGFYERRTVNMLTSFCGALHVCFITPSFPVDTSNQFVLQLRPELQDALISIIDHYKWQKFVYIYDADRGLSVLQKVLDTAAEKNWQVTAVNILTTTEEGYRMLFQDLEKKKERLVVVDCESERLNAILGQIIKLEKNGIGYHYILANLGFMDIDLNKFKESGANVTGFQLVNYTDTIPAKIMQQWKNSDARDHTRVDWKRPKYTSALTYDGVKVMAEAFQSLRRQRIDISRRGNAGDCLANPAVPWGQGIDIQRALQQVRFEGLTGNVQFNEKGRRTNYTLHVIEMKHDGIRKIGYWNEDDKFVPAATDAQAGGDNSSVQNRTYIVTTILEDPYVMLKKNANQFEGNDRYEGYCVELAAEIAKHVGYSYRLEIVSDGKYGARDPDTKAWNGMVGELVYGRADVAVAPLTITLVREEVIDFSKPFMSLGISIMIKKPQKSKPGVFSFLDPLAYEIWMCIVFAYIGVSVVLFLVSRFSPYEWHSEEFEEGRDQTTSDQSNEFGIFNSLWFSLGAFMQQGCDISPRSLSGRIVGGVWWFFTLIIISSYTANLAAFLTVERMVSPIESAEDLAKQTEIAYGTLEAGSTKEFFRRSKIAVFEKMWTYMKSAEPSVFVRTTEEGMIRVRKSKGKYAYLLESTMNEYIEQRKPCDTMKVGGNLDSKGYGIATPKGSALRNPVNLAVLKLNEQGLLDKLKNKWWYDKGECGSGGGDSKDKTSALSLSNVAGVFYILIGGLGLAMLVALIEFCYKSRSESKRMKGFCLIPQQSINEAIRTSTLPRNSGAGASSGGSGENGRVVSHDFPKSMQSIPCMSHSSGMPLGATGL
Chain of P2X purinoceptor 2 (Rattus norvegicus) (P49653 whole entry): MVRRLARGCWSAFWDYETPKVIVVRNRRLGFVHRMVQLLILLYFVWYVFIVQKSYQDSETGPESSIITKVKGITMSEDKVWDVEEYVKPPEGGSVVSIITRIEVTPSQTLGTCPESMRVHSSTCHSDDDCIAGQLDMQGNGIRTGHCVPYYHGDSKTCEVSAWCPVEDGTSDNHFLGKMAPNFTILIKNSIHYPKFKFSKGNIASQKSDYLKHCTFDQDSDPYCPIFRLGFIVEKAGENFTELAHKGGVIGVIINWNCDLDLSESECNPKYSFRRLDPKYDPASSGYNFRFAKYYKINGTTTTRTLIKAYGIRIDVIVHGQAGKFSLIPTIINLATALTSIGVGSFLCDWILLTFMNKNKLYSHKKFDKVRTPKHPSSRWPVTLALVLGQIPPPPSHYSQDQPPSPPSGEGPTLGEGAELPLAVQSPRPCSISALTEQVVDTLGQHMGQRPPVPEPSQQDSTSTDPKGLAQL
Chain of 5-hydroxytryptamine receptor 6 (P50406 whole entry): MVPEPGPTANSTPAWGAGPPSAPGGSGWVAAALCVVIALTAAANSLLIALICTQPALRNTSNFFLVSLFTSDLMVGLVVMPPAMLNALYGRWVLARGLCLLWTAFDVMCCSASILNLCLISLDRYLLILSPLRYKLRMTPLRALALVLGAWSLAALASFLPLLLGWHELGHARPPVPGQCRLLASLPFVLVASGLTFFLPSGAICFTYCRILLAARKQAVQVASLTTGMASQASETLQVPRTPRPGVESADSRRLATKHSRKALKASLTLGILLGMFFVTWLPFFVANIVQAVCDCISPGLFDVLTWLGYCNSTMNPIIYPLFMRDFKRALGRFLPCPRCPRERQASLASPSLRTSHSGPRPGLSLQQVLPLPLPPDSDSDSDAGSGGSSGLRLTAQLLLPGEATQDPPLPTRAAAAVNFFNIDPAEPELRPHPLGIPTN

Compound	residual activity [1] [%]	residual activity [2] [%]	residual activity [3] [%]	residual activity [4] [%]	residual activity [5] [%]	residual activity [6] [%]	residual activity [7] [%]	Ki [8] [µM]	residual activity [9] [%]	residual activity [10] [%]	residual activity [11] [%]	residual activity [12] [%]	residual activity [13] [%]	residual activity [14] [%]	residual activity [15] [%]	Ratio IC50 (Rattus norvegicus)	Ki [16] [µM]	residual activity [17] [%]	residual activity (Oocyte) [%]	Stability (Plasma)
O=C(O)/C=C/C(=O)N1N=C(c2c(-c3ccc(Br)cc3)c3ccccc3[nH]c2=O)CC1c1ccc(Cl)cc1 (racemic)	97	64	95	96	99	96	97	> 10	97	89	14	99	98	100	26	23	> 10	95	95	Stable
O=C(O)CCC(=O)N1N=C(c2c(-c3ccc(Cl)cc3)c3ccccc3[nH]c2=O)CC1c1ccc(Cl)cc1 (racemic)	96	82	95	98	97	97	97	> 10	99	89	14	101	94	99	21	48	> 10	97	97	Stable

Reference: ChEMBL document CHEMBL2424574, “Structure-activity relationships and pharmacophore model of a noncompetitive pyrazoline containing class of GluN2C/GluN2D selective antagonists” (J Med Chem, 2013)
